Results on 2 compounds are retold here after ChEMBL document CHEMBL1154082, “Inhibition of human vascular NADPH oxidase by apocynin derived oligophenols” (Bioorg Med Chem, 2009).

For test [1], the species on record is Homo sapiens. As to the kind of experiment: (§1) Inhibition of NADPH oxidase in human HUVEC assessed as inhibition of superoxide anion generation by cytochrome-C reduction assay. The procedure, abridged: (§2)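 HUVEC (10^5 cells/mL) in phenol red-free DMEM, 10 min at 37°C. LDL (100 μg/mL) activates oxidase. Compound 0–1000 μM with NADPH 100 μM and cytochrome c 250 μM, ±SOD 200 μg/mL, 30 min at room temperature. A550 read. Superoxide taken from the SOD-inhibitable difference using ε 18.7 cm−1mM−1; triplicate.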

Test [2] is described as follows: as §1. The procedure, abridged: as §2
Test [3] is described as follows: Inhibition of p47phox/p22phox interaction by ELISA. Background: ELISA stands for enzyme-linked immunosorbent assay.
The species entered for test [4] is Homo sapiens. Kind of test: Inhibition of NADPH oxidase in human HUVEC assessed as inhibition of superoxide anion generation by DHE staining confocal microscopy. In a few lines: (§3)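 HUVEC in phenol red-free DMEM exposed to compound 0–1 mM for 2 h, washed twice in PBS, resuspended in fresh DMEM. NADPH oxidase activated with PMA (1 μM) for 30 min, then DHE (3 μM) for 30 min, then NADPH (100 μM); kept in dark. Oxyethidium red fluorescence imaged by confocal microscopy, qualitative.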

The species named for test [5] is Homo sapiens. Kind of test: Inhibition of NADPH oxidase in human HUVEC assessed as inhibition of superoxide anion generation up to 1 mM by DHE staining confocal microscopy. The procedure, abridged:
as §3

The source made the active and inactive calls. The calls are words filed in the database; no cut-off is given here.

For `COC1=CC(C(C)=O)=C/C(=C2\C(=O)C(OC)=C(c3cc(C(C)=O)cc(OC)c3O)C(C(C)=O)=C2O)C1=O`, the values for the logIC50 (in the test listed under Homo sapiens [1]; in test [3]) were -1.51 and 0.2, respectively. Moreover, the figures for the 50% inhibitory concentration (IC50) in test [2] and in test [3] were 0.03 µM and 1.6 µM, respectively. The outcome in the test listed under Homo sapiens [4] was Active.

As for `COc1cc(C(C)=O)ccc1O` [APOCYNIN], the logIC50 in the test filed under Homo sapiens [1] was 3.04; in test [3] it was 4.78. For the same compound, the values for the concentration for half-maximal inhibition (IC50) in test [2] and in test [3] were 1090 µM and 61000 µM, respectively. The result in the test listed under Homo sapiens [5] was inactive.

As a reminder, the IC50 is the midpoint of a concentration-inhibition curve.
